Screens deposited in PubChem BioAssay by The Scripps Research Institute Molecular Screening Center.
An excerpt weighted towards active compounds, which were near 3% of everything screened.
HTR1E agonist: 5-HT1E receptor agonists, primary screen, cell-based, HTS; 5-hydroxytryptamine receptor 1E (Homo sapiens), P28566; CHO 5-HT1E Ga15 NFAT-bla reporter, FRET; 0% DMSO wells, 100% control agonist wells; activation, % at 6 µM; 65,000 tested, 0.69% active; AID 574, 2007;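 active = activation above a set limit, the screen-wide mean activation plus 3 SD, cut at about 8.5% in these data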;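 also: 100% = positive control agonist at 1 µM giving full maximal response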
S1P3 agonist: human S1P3 receptor agonists, primary screen, cell-based, primary and confirmation, NFAT-BLA reporter; activation, % at 4.5 µM; AID 373, 2006; S1P3 NFAT-BLA reporter cells, agonism, FRET ratio; relative to 1 µM S1P, basal subtracted; 60,000 tested, 0.1% active;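 active = activation above the screen-wide mean plus 3 SD, cut at about 4.5% in these data, passing the limit was not always enough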
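Benchmarks: high control 1 µM S1P / System: stable CHO line with human S1P3, Gα16, NFAT-BLA reporter / Dosing: single compound concentration, 4.5 µM final / Timing: 4 h compound at 37 °C, 2 h substrate at RT / Measured by: FRET β-lactamase substrate fluorescence, excitation 405 nm, 460/535 nm emission ratio, background-subtracted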
5HT1E antag: 5-HT1E receptor antagonists, primary screen, cell-based, HTS; 5-hydroxytryptamine receptor 1E (Homo sapiens), P28566; 65,000 tested, 0.99% active; inhibition, % at 6 µM; CHO 5-HT1E Ga15 NFAT-bla reporter, FRET, antagonist;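 active = inhibition above a set limit, the mean inhibition across every tested compound plus 3 SD, cut at about 29% in these data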;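 also: signal is the 460 over 535 nm emission ratio of beta-lactamase substrate; 0% = agonist plus DMSO wells and 100% = wells without agonist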
5HT1a ag: human 5-HT1a receptor agonists, primary screen, cell-based, CHO, Ga15 NFAT-bla reporter; 5-hydroxytryptamine receptor 1A (Homo sapiens), P08908; CHO 5-HT1a Ga15 NFAT-bla reporter, FRET ratio; 0% basal, 100% maximal reference agonist; activation, % at 10 µM; 65,000 tested, 0.56% active; AID 567, 2006;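 active = activation above the screen-wide mean activation plus 3 SD, cut at about 19% in these data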;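 also: 0% = DMSO wells and 100% = 5-CT at EC100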
S1P1 ag-PAM: S1P1 agonists and agonism potentiators, primary screen, cell-based, primary and confirmation screens, CRE-bla reporter. S1P1 CRE-bla cells, forskolin, beta-lactamase FRET, potentiator mode; S1P1 agonist co-added at EC20, 2 nM; 100% = saturating reference agonist, 0% = basal. activation, % at 9.5 µM. 56,000 tested, 0.57% active. AID 449, 2006;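 active = activation above a cutoff set at the mean activation of all tested compounds plus 3 SD, cut at about 54% in these data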;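 also: forskolin at 4 µM as EC80 and the EC20 agonist is SEW2871; 100% = SEW2871 at its EC100 plus forskolin at EC80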
Target sequence (P21453 whole entry, looked up): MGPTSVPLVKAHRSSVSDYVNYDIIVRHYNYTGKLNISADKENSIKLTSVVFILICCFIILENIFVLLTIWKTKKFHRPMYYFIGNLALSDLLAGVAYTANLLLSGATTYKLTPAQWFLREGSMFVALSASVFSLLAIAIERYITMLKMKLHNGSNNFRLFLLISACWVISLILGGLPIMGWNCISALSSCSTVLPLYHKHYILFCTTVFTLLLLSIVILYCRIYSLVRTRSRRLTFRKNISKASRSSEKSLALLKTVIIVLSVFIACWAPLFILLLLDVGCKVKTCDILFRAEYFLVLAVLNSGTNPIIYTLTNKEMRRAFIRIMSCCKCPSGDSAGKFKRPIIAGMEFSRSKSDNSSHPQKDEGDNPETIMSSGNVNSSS
5HT1a antag: human 5-HT1a receptor antagonists, primary screen, cell-based, CHO, Ga15 NFAT-bla reporter; 5-hydroxytryptamine receptor 1A (Homo sapiens), P08908; CHO 5-HT1a Ga15 NFAT-bla reporter, antagonist mode; inhibition, % at 10 µM; 62,000 tested, 0.68% active; AID 612, 2007;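 active = inhibition above the mean of all tested compounds plus 3 SD, cut at about 43% in these data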;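 also: receptor stimulated by 5-CT agonist at 100 nM near EC80; beta-lactamase reporter measured by ratiometric fluorescence of a cleavable substrate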
The depositor's hits bear a star; / = no result shown.

SMILES	HTR1E agonist	S1P3 agonist	5HT1E antag	5HT1a ag	S1P1 ag-PAM	5HT1a antag
COc1cccc(C2=CC(c3ccccc3)n3nnnc3N2)c1 (configuration not stated)	-1	-5	12	-2	19	/
c1cncc(-c2nc3cc(Cc4ccc5oc(-c6cccnc6)nc5c4)ccc3o2)c1	0	-1	1	0	3	5
OC(COc1ccc2c(c1)CCC2)CN1CCN(c2ccccc2F)CC1 (configuration not stated)	1	0	-7	1	-9	44*
CCOC(=O)Nc1ccc2c(c1)N(C(=O)CCN1CCOCC1)c1ccccc1S2=O (configuration not stated)	-1	0	18	-4	32	52*
CCOc1ccc(NC(=O)c2oc3ccccc3c2NC(=O)C(C)C)cc1	0	-1	3	-2	-23	-24
CCOC(=O)c1cc2ccc(OC(=O)c3ccco3)cc2oc1=O	81*	28*	-102	296*	-291	-308
Cn1c(Cn2c(=O)sc3ccccc32)nnc1SCC(=O)NCc1ccc(F)cc1	0	0	-24	40*	-6	-11
CC1(C)CC(=O)C(C=Nc2ccc3c(c2)OCO3)=C(O)C1	0	-1	31*	-2	20	17
Cc1ccc2c(c1)N(C(C)C(=O)NCCc1ccccc1)C(=O)CO2 (configuration not stated)	0	2	0	-2	-16	-5
CCOC(=O)c1cccc(NC(=O)C2CCCN2S(=O)(=O)c2cccc3cccnc23)c1 (configuration not stated)	1	-1	9	-3	2	3
CCN1C(=O)c2ccccc2S(=O)c2ccc(C(=O)NC3CC3)cc21 (configuration not stated)	1	0	-2	-1	-23	-1
CCOC(=O)c1c(-c2ccc(C)o2)csc1NC(=O)CSc1nnnn1-c1ccccc1	1	-1	-14	0	-25	18
CCN(CC)CCCN1C(=O)C(=O)/C(=C(/O)c2ccccc2)C1c1ccccn1 (configuration not stated)	0	-4	5	2	5	/
CCN(CC)C(=O)c1ccc(CS(=O)(=O)c2ccc(OC)cc2)o1	1	-1	3	-1	42	5
Cc1nc2ccc3nc(NC(=O)C4COc5ccccc5O4)sc3c2s1 (configuration not stated)	0	0	-2	-1	67*	-9
O=S(=O)(CCSc1nc2ccccc2o1)c1nc2ccccc2s1	-1	-1	22	-4	55	47*
CCCCC(c1nnnn1C1CCCC1)N1CCN(C2CCCCC2)CC1 (configuration not stated)	0	0	5	-1	-5	50*
CN(Cc1ccco1)C(=O)C1CCC(=O)N1Cc1ccc(F)cc1 (configuration not stated)	0	0	9	2	-14	-1
COc1ccc(OC)c(C(=O)CN2C(=O)NC(C)(c3ccccc3)C2=O)c1 (configuration not stated)	0	0	-2	161*	6	0
CC(=O)Nc1cccc2c1OCCO2	0	0	-8	-1	-8	-9
N#CC(c1nc2ccccc2nc1N1CCCCC1)S(=O)(=O)c1ccc(Cl)cc1 (configuration not stated)	12*	-2	0	-1	11	5
COc1cccc(-n2c(SC3CCOC3=O)nc3ccccc3c2=O)c1 (configuration not stated)	-1	0	37*	-1	-39	15
Cc1ccc2nc3c(cc(C(=O)NCc4ccccc4)c(=N)n3CCCn3ccnc3)c(=O)n2c1	3	4	-18	15	-431	-33
CCOC(=O)/C=C1\NC(C)(C)Cc2cc(OC)c(O)cc21	1	1	7	-4	-6	-6
COc1cc(-c2nn3c(-c4cccnc4)nnc3s2)cc(OC)c1OC	0	0	19	-1	-8	/
COC(=O)CSc1nnc([C@H](Cc2ccccc2)NC(=O)OC(C)(C)C)o1	-1	0	3	0	-6	2
Cc1cc(NC(=O)CCCSc2nc(-c3ccco3)cc(C(F)(F)F)n2)no1	6	-1	-6	0	/	-1
